Like-named read-outs stand apart in the source and are kept apart here. Blank lines part the entries; values can stand above or below the molecule they belong to.
Legend:
[1] = tested on: APPSwe/PS1dE9 mice; assay: PET/CT imaging, transgenic mice; assay type: in vivo; settings: static PET at 30 min, n=3, no statistical significance
In short: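 Male APPSwe/PS1dE9 transgenic mice (aged 12 months) and male C57BL/6 controls (aged 13 months) under isoflurane received 30-37 MBq i.v. via tail vein. PET/CT images were fused with a brain-template atlas to give regional values. In static images, regional SUV was normalised to brain stem (n=3). Transgenic and control regions were compared by Student's t-test, α=0.05.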

[2] = Stability in the final formulation; assay type: physicochemical; settings: 6 h, room temperature
In short: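 Three samples of the formulated tracer, a filtered ethanol/saline formulation with phosphate and Tween 80, were held at room temperature. Each was analysed at 0, 1, 2, 3, 4, 5 and 6 h by radio-HPLC on C18 with MeCN:H2O 75:25 at 1 mL/min, using UV 215 nm and gamma detectors. Radiochemical purity was taken as the tracer peak area relative to total radioactivity.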

[3] = Stability in plasma; assay type: in vitro ADME, human; settings: 2 h incubation at 37 °C
[4] = biological target: Aβ plaques (Homo sapiens, UniProt P05067); assay: In vitro binding assays with Aβ plaques; set-up: species or system 3xTg-AD mice
[5] = Protein binding assay; assay type: in vitro ADME; settings: human plasma, gel filtration
In short: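 Human plasma (1 mL) with 100 μL radiotracer was incubated at 37 °C for 120 min. At 30, 60 and 120 min, 50 μL was applied to pre-spun G-50 size-exclusion spin columns, left 2 min, and centrifuged 2 min at 3300 rpm, 4 °C. Column (free) and eluate (bound) activity were gamma-counted. The blank used 0.1 M phosphate buffer instead of plasma, at 120 min.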

[6] = Lipophilicity, n-octanol/phosphate buffer partition coefficient; assay type: physicochemical; settings: n-octanol/phosphate buffer 0.1 mol/L, pH 7.4; mean of two batches in triplicate
[7] = tested on: C57BL/6 mice; assay: PET/CT imaging, control healthy mice; assay type: in vivo; settings: wild-type mice, i.v.
In short: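 Male C57BL/6 controls (aged 13 months), anaesthetised with 4-5% isoflurane (1-2% maintenance), received 30-37 MBq via lateral tail vein. Dynamic PET ran 120 min, framed 10x2 min, 5x5 min and 5x15 min, with CT at 45 kVp for anatomy. Decay-corrected PET was fused with CT and an MRI mouse brain template holding predefined brain regions of interest.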

[8] = Biodistribution study and non-compartmental pharmacokinetics; assay type: in vivo, Balb/C mice; settings: i.v.
In short: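 Thirty healthy male Balb/C mice (10-12 weeks, 28.5±2.0 g) in 6 groups of 5 received 20-40 MBq i.v. via lateral tail vein. Blood was collected and mice were killed at 5, 15, 30, 45, 70 and 180 min. Organs were removed, washed with saline, dried and weighed, and radioactivity was well-counted. Plasma PK parameters came from non-compartmental analysis, reported as mean and standard deviation.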

[9] = biological target: Aβ; settings: cited from earlier work
[10] = cited from earlier work
[11] = brain serial sections of 3xTg-AD mice
[12] = plasma of healthy Balb/C male mice, NCA

Aβ plaques, sequence (P05067 672-713): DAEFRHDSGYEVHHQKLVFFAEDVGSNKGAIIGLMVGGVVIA

stability (radiochemical purity) of final formulation [2]: did not significantly change
stability in fresh human plasma [3]: not degraded
Kd [4]: 0.16 nM
Bmax [4, 11]: 119.4 nM
fold higher BP than [^11C]PIB [4, 11]: 3 folds
fold higher affinity for Aβ plaques compared with [^11C]PIB [4, 11]: 6 fold
plasma protein binding (PPB) [5]: high PPB percentage
log Poct/PBS [6]: 2.46 ± 0.06
time of maximum activity in brain (dynamic PET) [7]: 2 min
bone uptake ([8]; healthy Balb/C mice): relatively high bone uptake
uptake in kidneys and liver ([8]; healthy Balb/C mice): high uptake values
brain uptake (washout/clearance) ([8]; healthy Balb/C mice, 60 min): 0.11±0.03 %ID/g
T1/2 (plasma) [8, 12]: 37 ± 10 min
Vss [8, 12]: 10.3 ± 2.9 mL
Vss/kg [8, 12]: 0.372 ± 0.11 L/kg
Compound: COc1ccc2cc(CCC[18F])ccc2c1 [[^18F]Amylovis, 2-(3-[^18F]fluoropropyl)-6-methoxynaphthalene]
uptake in cortex, transgenic vs control healthy mice (SUVr to brain stem) [1]: slightly incremented uptake

Compound: CNc1ccc(/C=C/c2ccc(OCCOCCOCCF)cc2)cc1 [[^18F]Florbetaben, BAY94-9172]
Kd ([9]; AD brain homogenates ref 60): 16 nM
Log P [10]: 2.41 [65]

Compound: CNc1ccc(/C=C/c2ccc(OCCOCCOCCF)nc2)cc1 [[^18F]Florbetapir, AV-45]
Kd ([9]; AD brain homogenates ref 62): 3.72 nM

Compound: CNc1ccc(-c2nc3ccc(O)cc3s2)cc1F [[^18F]Flutemetamol, GE-067]
Kd ([9]; AD brain homogenates ref 59): 6.7 nM
Log P [10]: 1.7 [64]

Source: article PMC6463402 (Current Radiopharmaceuticals, 2019)
